The values that follow come from PMC12123421 (Journal of medicinal chemistry, 2022).

In data set [1] the test system is immortalized oral keratinocyte (OKF6) cells. The data set can be described thus: Cytotoxic effect on oral epithelial cells. Type of data set: cell-based, human. Conditions: 24 h, microscopy.
Data set [2] is described as follows: Cytotoxic effect on oral epithelial cells. Format: cell-based, human. To be noted: human, OKF6/hTERT immortalized oral keratinocyte cells.
In data set [3] the test system is P. gingivalis ATCC 33277. The experiment in a line: Colony forming unit. To be noted: 24 h exposure, CFUs counted after 5 days. Type of data set: cell-based, Porphyromonas gingivalis. In outline:
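P. gingivalis ATCC 33277 at 1 × 10^8 cells/well, grown exponentially in supplemented BHI under anaerobic conditions in 96-well plates. Exposed 24 h to test compound in DMSO at 1, 10 or 100 μM. Negative controls were medium or DMSO; positive controls were tetracycline 2.81 μM and zafirlukast 25 and 50 μM. Cultures diluted 1:400, spread on blood agar, and CFUs counted after 5 days anaerobic.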

The subject of data set [4] is P. gingivalis ATCC 33277. The data set can be described thus: Percent growth inhibition of planktonic P. gingivalis, colorimetric WST-1 assay. Type of data set: cell-based, Porphyromonas gingivalis. To be noted: for P. gingivalis growth inhibition: 2.5 h after addition of WST-1; for inhibition at 10 µM / inhibition at 100 µM: Porphyromonas gingivalis, ATCC33277, read-out: P. gingivalis growth inhibition. For orientation: Formazan colour is commonly taken as a measure of viable cells.

The subject of data set [5] is BEAS-2B. The experiment in a line: Mammalian cytotoxicity assay. Type of data set: cell-based, human. Conditions: for concentration up to which no toxicity was observed (BEAS-2B): range 0–62.6 μg/mL, 24 h; for non-toxic concentration as fold of bactericidal concentration (BEAS-2B): vs bactericidal concentration against P. gingivalis. In outline: (§1)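 Cells counted at about 80% confluence and seeded in 96-well plates: 10,000 cells/well for HEK-293, 3,000 cells/well for BEAS-2B and HepG2. Adhered 16 h at 37 °C, 5% CO2. Fresh medium with test compound at 0–62.6 μg/mL (from 1000× stocks) or 0.1% DMSO added, 24 h. Resazurin added 6 h; fluorescence read at 560/590 nm. Survival expressed relative to DMSO wells after medium-only blank subtraction.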

The subject of data set [6] is HepG2. The data set can be described thus: Mammalian cytotoxicity assay. Format: cell-based. Conditions: for concentration up to which no toxicity was exhibited (HepG2): range 0–62.6 μg/mL, 24 h; for non-toxic concentration as fold of bactericidal concentration (HepG2): vs bactericidal concentration against P. gingivalis. In outline:
as §1

The test system of data set [7] is HEK-293. The experiment in a line: Mammalian cytotoxicity assay. Type of data set: cell-based, human. To be noted: for concentration up to which no toxicity was exhibited (HEK-293): range 0–62.6 μg/mL, 24 h; for non-toxic concentration as fold of bactericidal concentration (HEK-293): vs bactericidal concentration against P. gingivalis. In outline: as §1
The test system of data set [8] is murine red blood cells (mRBCs). The experiment in a line: Hemolytic activity against murine red blood cells. Type of data set: cell-based. To be noted: at concentrations up to 27 μg/mL, data not shown.
In data set [9] the test system is P. gingivalis ATCC 33277 biofilm. The data set can be described thus: Inhibition of mono-species biofilm growth, safranin staining. Type of data set: cell-based, Porphyromonas gingivalis. To be noted: at all concentrations tested (10, 25, 50, and 100 μM), 48 h. In outline:
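P. gingivalis ATCC 33277 at 1 × 10^8 bacteria/well, grown logarithmically in supplemented BHI in 96-well plates. Exposed to test compound in DMSO (10, 25, 50, 100 μM) for 48 h, anaerobic, gentle shaking. Negative controls were medium or DMSO; positive controls were tetracycline 2.81 μM and zafirlukast 50 μM. Medium removed, biofilm washed three times with PBS, stained with 0.1% safranin, and percentage biofilm growth determined.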

Data set [10] relates to F. nucleatum ATCC 25586. The experiment in a line: Percent growth inhibition, colorimetric WST-1 assay. Format: cell-based, Fusobacterium nucleatum. Conditions: 24 h, 30 min after addition of WST-1. In outline:
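F. nucleatum was grown in supplemented BHI to log phase (3–4 h after subculture), then seeded at 10^8 cells/well in 90 μL. It was exposed anaerobically to test compound in DMSO (1, 10, 100 μM) for 24 h. WST-1 reagent was added, and absorbance was read at 405 nm (reference 600 nm). % inhibition = 100 × [OD(control) − OD(treated)]/OD(control).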

Where [11] appears, read: at all concentrations tested (1, 10, and 100 μM).

“Also recorded” adds a separate entry of the source.

Turning to `CCCCn1cc(Cc2ccc(OC)c(C(=O)NS(=O)(=O)c3ccc([N+](=O)[O-])cc3)c2)c2cc([N+](=O)[O-])ccc21` [Compound 24g], the “cytotoxicity to OKF6 cells by cell morphology and density” value in [1] (10 μM) is listed as “low toxicity; also recorded: little to no cytotoxicity”; in data set [1] (100 μM), “slight decrease in cell density”. Further, the viability – broadly, a read-out of living cells in per cent, often relative to untreated cells – at 24 h, 10 µM in data set [2] fell in the range of 9 to 63%. In [2], the viability at 24 h, 100 µM is 5 to 23%. Besides, the “growth inhibition by CFU assay (bactericidal activity)” value (“growth inhibition by CFU assay” below) in data set [3] (100 μM) is “bactericidal activity”. In addition, the “P. gingivalis growth inhibition” value was “comparable or superior activity” in [4] (1 μM, 24 h); “comparable or superior activity” in data set [4] (10 μM, 24 h); “comparable or superior activity” in data set [4] (100 μM, 24 h); 69–90% in [4] (setting [11]). Also, the inhibition – broadly, the drop in the measured response relative to a control, in per cent – at 10 µM in [4] lay within 77 to 90%.
On to `CCn1cc(Cc2ccc(OC)c(C(=O)NS(=O)(=O)c3ccc([N+](=O)[O-])cc3)c2)c2cc([N+](=O)[O-])ccc21` [Compound 22g], for which the “growth inhibition by CFU assay” value in data set [3] (10 μM) was “not bactericidal”. Besides, the “P. gingivalis growth inhibition” value was “comparable or superior activity” in data set [4] (10 μM, 24 h) and “comparable or superior activity” in [4] (100 μM, 24 h).
Consider `CCCCn1cc(Cc2ccc(OC)c(C(=O)NS(=O)(=O)c3ccccc3F)c2)c2cc([N+](=O)[O-])ccc21` [Compound 24a], for which the “P. gingivalis growth inhibition” value in data set [4] (1 μM, 24 h) is “little to no activity”.
Turning to `COc1ccc(Cc2cn(C)c3ccc([N+](=O)[O-])cc23)cc1C(=O)NS(=O)(=O)c1ccccc1Br` [Compound 21c], in data set [5], the “concentration up to which no toxicity was observed (BEAS-2B)” value is “up to 31.3 μg/mL” and the “non-toxic concentration as fold of bactericidal concentration (BEAS-2B)” value (“non-toxic concentration as fold … (BEAS-2B)” for short) was determined as 6 fold. Also, in [6], the “concentration up to which no toxicity was exhibited (HepG2)” value is “up to 62.6 μg/mL” and the “non-toxic concentration as fold of bactericidal concentration (HepG2)” value (“non-toxic concentration as fold … (HepG2)” below) was 11- to 13 fold. In [7], the “concentration up to which no toxicity was exhibited (HEK-293)” value is reported as “up to 62.6 μg/mL” and the “non-toxic concentration as fold of bactericidal concentration (HEK-293)” value (“non-toxic concentration as fold … (HEK-293)” for short) is reported as 11- to 13 fold. Moreover, the “cytotoxicity to OKF6 cells by cell morphology and density” value in data set [1] (10 μM) is recorded as “low toxicity”. The “cytotoxicity to OKF6 cells by cell morphology and density” value in [1] (100 μM) is “slight increase in cytotoxicity”. Besides, in data set [2], the viability at 24 h, 10 µM is 9 to 63% and the viability at 24 h, 100 µM fell in the range of 5 to 23%. In addition, in data set [3] (10 μM, 10 µM), the “growth inhibition by CFU assay” value is on record as “bactericidal”. Moreover, the “P. gingivalis growth inhibition” value in data set [4] (100 μM, 24 h) is on record as “comparable or superior activity”. Also, in [4], the inhibition at 100 µM is 61 to 73%.
In the case of `CCCn1cc(Cc2ccc(OC)c(C(=O)NS(=O)(=O)c3ccccc3F)c2)c2cc([N+](=O)[O-])ccc21` [Compound 23a], the “P. gingivalis growth inhibition” value in data set [4] (1 μM, 24 h) is “little to no activity”.
As for `C[C@@H]1[C@H](O)[C@@H](C)/C=C/C=C/C=C/C=C/C=C/C=C/C=C/[C@H](O[C@@H]2O[C@H](C)[C@@H](O)[C@H](N)[C@@H]2O)C[C@@H]2O[C@](O)(C[C@@H](O)C[C@@H](O)[C@H](O)CC[C@@H](O)C[C@@H](O)CC(=O)O[C@H]1C)C[C@H](O)[C@H]2C(=O)O` [amphotericin B], the hemolytic activity in data set [8] was 0%.
`COc1ccc(Cc2cn(C)c3ccc([N+](=O)[O-])cc23)cc1C(=O)NS(=O)(=O)c1ccc([N+](=O)[O-])cc1` [Compound 21g]: the “growth inhibition by CFU assay” value in data set [3] (10 μM) was “bactericidal”. Also, the “P. gingivalis growth inhibition” value in [4] (10 μM, 24 h) was “comparable or superior activity”; in data set [4] (100 μM, 24 h), “comparable or superior activity”. The biofilm growth result in [9] is given as “at least 86%”.
For `COc1ccc(Cc2cn(C)c3ccc([N+](=O)[O-])cc23)cc1C(=O)NS(=O)(=O)c1c(F)cccc1F` [Compound 21d], the “growth inhibition against F. nucleatum” value in data set [10] (1 μM) and in [10] (10 μM) was “no activity” each time. Also, in data set [3] (10 μM), the “growth inhibition by CFU assay” value is reported as “not bactericidal”. For the same compound, the “P. gingivalis growth inhibition” value in [4] (100 μM, 24 h) was “comparable or superior activity”. Further, the inhibition at 100 µM in data set [4] is 61 to 73%.
As for `COc1ccc(Cc2cn(C)c3ccc([N+](=O)[O-])cc23)cc1C(=O)NS(=O)(=O)c1ccccc1F` [Compound 21a], in data set [5], the “concentration up to which no toxicity was observed (BEAS-2B)” value was “up to 62.6 μg/mL” and the “non-toxic concentration as fold … (BEAS-2B)” value is 11- to 13 fold. Besides, in [6], the “concentration up to which no toxicity was exhibited (HepG2)” value was “up to 62.6 μg/mL” and the “non-toxic concentration as fold … (HepG2)” value is 11- to 13 fold. In data set [7], the “concentration up to which no toxicity was exhibited (HEK-293)” value is on record as “up to 62.6 μg/mL” and the “non-toxic concentration as fold … (HEK-293)” value was 11- to 13 fold. Besides, the “P. gingivalis growth inhibition” value in [4] (100 μM, 24 h) is on record as “comparable or superior activity”. Besides, in [4], the inhibition at 100 µM was in the range of 61 to 73%.
Regarding `COc1ccc(Cc2cn(CC(C)C)c3ccc([N+](=O)[O-])cc23)cc1C(=O)NS(=O)(=O)c1ccc([N+](=O)[O-])cc1` [Compound 25g], the “growth inhibition by CFU assay” value in [3] (10 μM) is on record as “not bactericidal”. Moreover, the “P. gingivalis growth inhibition” value in [4] (100 μM, 24 h) is recorded as “comparable or superior activity”. In addition, in data set [4], the inhibition at 100 µM fell in the range of 61 to 73%.
Take `CCCn1cc(Cc2ccc(OC)c(C(=O)NS(=O)(=O)c3ccc([N+](=O)[O-])cc3)c2)c2cc([N+](=O)[O-])ccc21` [Compound 23g]: the “growth inhibition by CFU assay” value in [3] (10 μM) is listed as “not bactericidal”. The “P. gingivalis growth inhibition” value is listed as “comparable or superior activity” in data set [4] (1 μM, 24 h); “comparable or superior activity” in data set [4] (10 μM, 24 h); “comparable or superior activity” in data set [4] (100 μM, 24 h); 60–90% in data set [4] (setting [11]). For the same compound, in [4], the inhibition at 10 µM lay within 77 to 90%.
For the compound `COc1cc(C(=O)NS(=O)(=O)c2ccccc2C)ccc1Cc1cn(C)c2ccc(NC(=O)OC3CCCC3)cc12` [ZAF, zafirlukast, reference compound], the “concentration up to which no toxicity was observed (BEAS-2B)” value in data set [5] is “up to 62.6 μg/mL”. The “concentration up to which no toxicity was exhibited (HepG2)” value in [6] is given as “up to 62.6 μg/mL”. Further, the “concentration up to which no toxicity was exhibited (HEK-293)” value in [7] is “up to 31.3 μg/mL”. In data set [2], this compound registered a viability at 24 h, 25 µM of 41%.
As for `COc1ccc(Cc2cn(C)c3ccc([N+](=O)[O-])cc23)cc1C(=O)NS(=O)(=O)c1ccccc1Cl` [Compound 21b], in [5], the “concentration up to which no toxicity was observed (BEAS-2B)” value is given as “up to 31.3 μg/mL” and the “non-toxic concentration as fold … (BEAS-2B)” value amounted to 6 fold. In data set [6], the “concentration up to which no toxicity was exhibited (HepG2)” value is listed as “up to 62.6 μg/mL” and the “non-toxic concentration as fold … (HepG2)” value was 11- to 13 fold. Also, in data set [7], the “concentration up to which no toxicity was exhibited (HEK-293)” value is on record as “up to 62.6 μg/mL” and the “non-toxic concentration as fold … (HEK-293)” value is reported as 11- to 13 fold. For the same compound, the “cytotoxicity to OKF6 cells by cell morphology and density” value in data set [1] (100 μM) is on record as “slight increase in cytotoxicity”. Besides, in data set [2], the viability at 24 h, 10 µM lay within 9 to 63% and the viability at 24 h, 100 µM was in the range of 5 to 23%. Moreover, the “growth inhibition by CFU assay” value in [3] (10 μM, 10 µM) is “bactericidal”. Besides, the “P. gingivalis growth inhibition” value in [4] (100 μM, 24 h) is “comparable or superior activity”. In addition, in [4], the inhibition at 100 µM lay in the range of 61 to 73%.
